Measurements published in ChEMBL document CHEMBL1921722, “In vitro and in vivo evaluation of select kahalalide F analogs with antitumor and antifungal activities” (Bioorg Med Chem, 2011).

Legend:
SN12C = assay: Cytotoxicity against human SN12C cells assessed as cell growth at 80 nM by sulforhodamine B assay relative to control; assay type: functional; conditions: read-out: Activity
HL-60(TB) [1] = assay: Cytotoxicity against human HL-60(TB) cells assessed as cell growth at 8 nM by sulforhodamine B assay relative to control; assay type: functional; conditions: read-out: Activity
OVCAR-3 [2] = assay: Cytotoxicity against human OVCAR3 cells assessed as cell growth at 80 nM by sulforhodamine B assay relative to control; assay type: functional; conditions: read-out: Activity
HOP-92 = assay: Cytotoxicity against human HOP92 cells by sulforhodamine B assay; assay type: functional; conditions: for TGI: read-out: pTGI (converted)
Method in brief: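 Run by the NCI Developmental Therapeutics Program on its 60-line human tumour cell panel using the standard procedure. Compounds went through a single-concentration prescreen first, and those active by NCI criteria went on to a five-concentration growth-inhibition test. GI50 is the concentration that cuts growth of treated cells to half that of untreated control cells.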

EKVX = assay: Cytotoxicity against human EKVX cells assessed as cell growth at 80 nM by sulforhodamine B assay relative to control; assay type: functional; conditions: read-out: Activity
Hs-578T [3] = assay: Cytotoxicity against human Hs578T cells assessed as cell growth at 80 uM by sulforhodamine B assay relative to control; assay type: functional; conditions: read-out: Activity
HCT-116 = assay: Cytotoxicity against human HCT116 cells assessed as cell growth at 80 uM by sulforhodamine B assay relative to control; assay type: functional; conditions: read-out: Activity
RPMI-8226 [4] = assay: Cytotoxicity against human RPMI8226 cells assessed as cell growth at 8 uM by sulforhodamine B assay relative to control; assay type: functional; conditions: read-out: Activity
Mus musculus [5] = assay: Acute toxicity in athymic nude mouse assessed as mortality at 200 mg/kg, […] after 19 days; assay type: organism-based; design: dose 200 mg/kg, route intraperitoneal; conditions: in vivo, ip, 456 h
NCI-H226 = assay: Cytotoxicity against human NCI-H226 cells assessed as cell growth at 8 uM by sulforhodamine B assay relative to control; assay type: functional; conditions: read-out: Activity
OVCAR-8 = assay: Cytotoxicity against human OVCAR8 cells assessed as cell growth at 800 nM by sulforhodamine B assay relative to control; assay type: functional; conditions: read-out: Activity
M14 = assay: Cytotoxicity against human M14 cells assessed as cell growth at 80 uM by sulforhodamine B assay relative to control; assay type: functional; conditions: read-out: Activity
COLO 205 = assay: Cytotoxicity against human COLO205 cells assessed as cell growth at 8 nM by sulforhodamine B assay relative to control; assay type: functional; conditions: read-out: Activity
Method in brief: (§1)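 Run at NCI in the DTP 60-cell-line human tumor panel by standard procedure. Compounds were first screened at a single concentration, then tested at five tenfold-spaced concentrations. GI50 is the concentration reducing treated-cell growth to half that of untreated controls; TGI is the concentration completely halting growth.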

NCI-H23 [6] = assay: Cytotoxicity against human NCI-H23 cells assessed as cell growth at 80 nM by sulforhodamine B assay relative to control; assay type: functional; conditions: read-out: Activity
T47D = assay: Cytotoxicity against human T47D cells assessed as cell growth at 80 uM by sulforhodamine B assay relative to control; assay type: functional; conditions: read-out: Activity
OVCAR-3 [7] = assay: Cytotoxicity against human OVCAR3 cells assessed as cell growth at 80 uM by sulforhodamine B assay relative to control; assay type: functional; conditions: read-out: Activity
HOP-62 = assay: Cytotoxicity against human HOP62 cells assessed as cell growth at 8 uM by sulforhodamine B assay relative to control; assay type: functional; conditions: read-out: Activity
UO-31 [8] = assay: Cytotoxicity against human UO31 cells assessed as cell growth at 80 nM by sulforhodamine B assay relative to control; assay type: functional; conditions: read-out: Activity
786-0 = assay: Cytotoxicity against human 786-0 cells assessed as cell growth at 800 nM by sulforhodamine B assay relative to control; assay type: functional; conditions: read-out: Activity; method in brief: as §1
OVCAR-5 = assay: Cytotoxicity against human OVCAR5 cells assessed as cell growth at 800 nM by sulforhodamine B assay relative to control; assay type: functional; conditions: read-out: Activity
TK-10 = assay: Cytotoxicity against human TK10 cells assessed as cell growth at 80 uM by sulforhodamine B assay relative to control; assay type: functional; conditions: read-out: Activity
MOLT-4 = assay: Cytotoxicity against human MOLT4 cells assessed as cell growth at 8 uM by sulforhodamine B assay relative to control; assay type: functional; conditions: read-out: Activity
Mus musculus [9] = assay: Acute toxicity in athymic nude mouse assessed as mortality at 400 mg/kg, […] after 19 days; assay type: organism-based; design: dose 400 mg/kg, route intraperitoneal; conditions: in vivo, ip, 456 h
SK-MEL-28 [10] = assay: Cytotoxicity against human SK-MEL-28 cells assessed as cell growth at 800 nM by sulforhodamine B assay relative to control; assay type: functional; conditions: read-out: Activity
SK-MEL-2 = assay: Cytotoxicity against human SK-MEL-2 cells assessed as cell growth at 800 nM by sulforhodamine B assay relative to control; assay type: functional; conditions: read-out: Activity
SF-268 = assay: Cytotoxicity against human SF268 cells assessed as cell growth at 8 nM by sulforhodamine B assay relative to control; assay type: functional; conditions: read-out: Activity
SK-MEL-28 [11] = assay: Cytotoxicity against human SK-MEL-28 cells assessed as cell growth at 8 uM by sulforhodamine B assay relative to control; assay type: functional; conditions: read-out: Activity
IGROV-1 = assay: Cytotoxicity against human IGROV1 cells assessed as cell growth at 800 nM by sulforhodamine B assay relative to control; assay type: functional; conditions: read-out: Activity
HL-60(TB) [12] = assay: Cytotoxicity against human HL-60(TB) cells assessed as cell growth at 800 nM by sulforhodamine B assay relative to control; assay type: functional; conditions: read-out: Activity
SK-MEL-5 = assay: Cytotoxicity against human SK-MEL-5 cells assessed as cell growth at 8 uM by sulforhodamine B assay relative to control; assay type: functional; conditions: read-out: Activity
UO-31 [13] = assay: Cytotoxicity against human UO31 cells by sulforhodamine B assay; assay type: functional; conditions: for TGI: read-out: pTGI (converted)
Method in brief: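 NCI Developmental Therapeutics Program 60-cell-line human tumor panel screen, run at NCI. A single-concentration pre-screen was followed by a five-concentration dose-response in 10-fold steps. GI50 is the concentration that reduces growth of treated cells to half that of untreated control cells. TGI is the concentration that completely halts growth.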

RPMI-8226 [14] = assay: Cytotoxicity against human RPMI8226 cells assessed as cell growth at 80 nM by sulforhodamine B assay relative to control; assay type: functional; conditions: read-out: Activity
Hs-578T [15] = assay: Cytotoxicity against human Hs578T cells assessed as cell growth at 8 uM by sulforhodamine B assay relative to control; assay type: functional; conditions: read-out: Activity
MDA-MB-231 = assay: Cytotoxicity against human MDA-MB-231 cells assessed as cell growth at 80 uM by sulforhodamine B assay relative to control; assay type: functional; conditions: read-out: Activity
NCI-H23 [16] = assay: Cytotoxicity against human NCI-H23 cells assessed as cell growth at 80 uM by sulforhodamine B assay relative to control; assay type: functional; conditions: read-out: Activity
HCC 2998 = assay: Cytotoxicity against human HCC2998 cells assessed as cell growth at 80 nM by sulforhodamine B assay relative to control; assay type: functional; conditions: read-out: Activity
MDA-MB-435 = assay: Cytotoxicity against human MDA-MB-435 cells assessed as cell growth at 8 nM by sulforhodamine B assay relative to control; assay type: functional; conditions: read-out: Activity

| SMILES | growth at 0.08 µM (SN12C) [%] | growth at 0.008 µM (HL-60(TB) [1]) [%] | growth at 0.08 µM (OVCAR-3 [2]) [%] | GI50 (HOP-92) [nM] | LC50 (HOP-92) [nM] | TGI (HOP-92) [nM] | growth at 0.08 µM (EKVX) [%] | growth at 80 µM (Hs-578T [3]) [%] | growth at 80 µM (HCT-116) [%] | growth at 8 µM (RPMI-8226 [4]) [%] | Activity (Mus musculus [5]) | growth at 8 µM (NCI-H226) [%] | growth at 0.8 µM (OVCAR-8) [%] | growth at 80 µM (M14) [%] | growth at 0.008 µM (COLO 205) [%] | growth at 0.08 µM (NCI-H23 [6]) [%] | growth at 80 µM (T47D) [%] | growth at 80 µM (OVCAR-3 [7]) [%] | growth at 8 µM (HOP-62) [%] | growth at 0.08 µM (UO-31 [8]) [%] | also measured |
| --- | --- | --- | --- | --- | --- | --- | --- | --- | --- | --- | --- | --- | --- | --- | --- | --- | --- | --- | --- | --- | --- |
| C/C=C1\NC(=O)[C@H](Cc2ccccc2)NC(=O)[C@@H](C(C)C)NC(=O)[C@@H]([C@@H](C)CC)NC(=O)[C@H](NC(=O)[C@H](NC(=O)[C@H](CCCNCc2ccc(F)c(C)c2)NC(=O)[C@H]2CCCN2C(=O)[C@H](NC(=O)[C@@H](NC(=O)[C@@H](NC(=O)[C@H](NC(=O)CCCC(C)C)C(C)C)[C@@H](C)O)C(C)C)C(C)C)[C@@H](C)CC)[C@@H](C)OC(=O)[C@H](C(C)C)NC1=O | 94 | 91 | 88 | 1410 | 6170 | 2950 | 97 | -30 | -94 | -64 | Non-toxic | -64 | 92 | -49 | 99 | 100 | -13 | -90 | -93 | 106 | growth at 0.8 µM (786-0): 96%; growth at 0.8 µM (OVCAR-5): 55%; growth at 80 µM (TK-10): -9%; growth at 8 µM (MOLT-4): -5%; Activity (Mus musculus [9]): Toxic; growth at 0.8 µM (SK-MEL-28 [10]): 75%; growth at 0.8 µM (SK-MEL-2): 100%; growth at 0.008 µM (SF-268): 97%; growth at 8 µM (SK-MEL-28 [11]): -83%; growth at 0.8 µM (IGROV-1): 48%; growth at 0.8 µM (HL-60(TB) [12]): 106%; growth at 8 µM (SK-MEL-5): -100%; GI50 (UO-31 [13]): 1320 nM; TGI (UO-31 [13]): 2630 nM; growth at 0.08 µM (RPMI-8226 [14]): 129%; growth at 8 µM (Hs-578T [15]): -48%; growth at 80 µM (MDA-MB-231): -89%; growth at 80 µM (NCI-H23 [16]): -82%; growth at 0.08 µM (HCC 2998): 105%; growth at 0.008 µM (MDA-MB-435): 109% |
| C/C=C1\NC(=O)[C@H](Cc2ccccc2)NC(=O)[C@@H](C(C)C)NC(=O)[C@@H]([C@@H](C)CC)NC(=O)[C@H](NC(=O)[C@H](NC(=O)[C@H](CCCNCc2ccc(N3CCOCC3)cc2)NC(=O)[C@H]2CCCN2C(=O)[C@H](NC(=O)[C@@H](NC(=O)[C@@H](NC(=O)[C@H](NC(=O)CCCC(C)C)C(C)C)[C@@H](C)O)C(C)C)C(C)C)[C@@H](C)CC)[C@@H](C)OC(=O)[C@H](C(C)C)NC1=O | 91 | 94 | 87 | 1700 | 47900 | 7080 | 98 | -40 | -58 | -68 | Toxic | -55 | 96 | -69 | 103 | 99 | -7 | -50 | -70 | 104 | growth at 0.8 µM (786-0): 101%; growth at 0.8 µM (OVCAR-5): 64%; growth at 80 µM (TK-10): -56%; growth at 8 µM (MOLT-4): 83%; Activity (Mus musculus [9]): Toxic; growth at 0.8 µM (SK-MEL-28 [10]): 98%; growth at 0.8 µM (SK-MEL-2): 105%; growth at 0.008 µM (SF-268): 98%; growth at 8 µM (SK-MEL-28 [11]): -85%; growth at 0.8 µM (IGROV-1): 55%; growth at 0.8 µM (HL-60(TB) [12]): 93%; growth at 8 µM (SK-MEL-5): -100%; GI50 (UO-31 [13]): 1380 nM; TGI (UO-31 [13]): 2690 nM; growth at 0.08 µM (RPMI-8226 [14]): 113%; growth at 8 µM (Hs-578T [15]): -46%; growth at 80 µM (MDA-MB-231): -43%; growth at 80 µM (NCI-H23 [16]): -85%; growth at 0.08 µM (HCC 2998): 98%; growth at 0.008 µM (MDA-MB-435): 103% |
